Reference: ChEMBL document CHEMBL1123658, “1-(2-pyridinyl)piperazine derivatives with antianaphylactic, antibronchospastic, and mast cell stabilizing activities” (J Med Chem, 1987)

Legend:
Cavia porcellus = assay: Antibronchospatic activity determined by histamine stimulated bronchospasm inhibition in guinea pigs after(i.v.) administration; format: functional, Bronchiole
Summary of the method: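 Guinea pigs, Konzett–Rössler preparation. Bronchospasm was induced with histamine. Compound was given iv (1 mL/kg) 1 min before the agonist, dissolved in saline or saline with slight excess HCl or CH3SO3H (pH 3.5–4). Three doses were tested in duplicate, chosen to give 20–90% inhibition. ID75 was read graphically from log dose–response curves.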

Rattus norvegicus [1] = assay: Rat PCA Test(50% inhibition of spot areas)in the female albino rats after (ip) administration in 10% aqueous acacia gum; format: functional; conditions: read-out: ID50 (the source's name)
Summary of the method: (§1)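 Female albino rats (200–250 g) received intradermal ventral injections of rat anti-egg-albumin antiserum; donors were raised with egg albumin im plus H. pertussis ip, and serum was taken at 12 days. 24 h later, compound was given ip in 10% acacia gum (10 mL/kg), 10 rats/group. Challenge 30 min later was iv 0.3% egg albumin plus 1% Evans blue. Blued areas were measured 30 min after challenge.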

[2] = In vivo toxic effect was determined in mouse after intraperitoneal administration with 10% aqueous acacia gum; value ranges from 4.25-7.74; format: toxicity, organism-based; conditions: ip
Summary of the method: (§2)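 Female albino mice (20-30 g), 10 animals per dose, dosed intraperitoneally with compound in solution or suspension; compounds tested as salts unless noted. Mortality was recorded over 7 days.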

[3] = In vivo toxic effect was determined in mouse after intraperitoneal administration with 10% aqueous acacia gum; value ranges from 1.02-1.35; format: toxicity, organism-based; conditions: ip; summary of the method: as §2
[4] = In vivo toxic effect was determined in mouse after oral administration with 10% aqueous acacia gum;Value ranges from(5.68-7.37); format: toxicity, organism-based
Summary of the method: (§3)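 Female albino mice, 20-30 g. Compound given orally as solution or suspension in 10% aqueous acacia gum, 10 animals per dose. Deaths recorded over 7 days.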

Rattus norvegicus [5] = assay: Inhibition of mast cell degranulation was assessed in female albino rats at a dose of 26 umol/kg iv; format: functional
Rattus norvegicus [6] = assay: Rat PCA Test(50% inhibition of spot areas)in the female albino rats after (ip) administration in 10% aqueous acacia gum; value ranges from 34-42; format: functional; conditions: read-out: ID50 (the source's name); summary of the method: as §1
[7] = In vivo toxic effect was determined in mouse after intraperitoneal administration with 10% aqueous acacia gum; value ranges from 0.61-0.99; format: toxicity, organism-based; conditions: ip; summary of the method: as §2
[8] = In vivo toxic effect was determined in mouse after oral administration with 10% aqueous acacia gum; value ranges from 0.77-1.28; format: toxicity, organism-based; summary of the method: as §3
Rattus norvegicus [9] = assay: Inhibition of mast cell degranulation was assessed in female albino rats at a dose of 28 umol/kg iv; format: functional
Rattus norvegicus [10] = assay: Rat PCA Test(50% inhibition of spot areas)in the female albino rats after oral administration in 10% aqueous acacia gum; value ranges from 30-108; format: functional; conditions: read-out: ID50 (the source's name)
Summary of the method: (§4)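 Female rats (200-250 g) were passively sensitized by ventral intradermal anti-egg-albumin antiserum. This was raised in rats by intramuscular 1% egg albumin plus ip H. pertussis vaccine, with serum taken at 12 days. After 24 h, groups of 10 were dosed orally with compound or vehicle (10 mL/kg). At 60 min, iv challenge used 0.3% egg albumin with 1% Evans blue. Blued areas were measured after 30 min.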

Rattus norvegicus [11] = assay: Rat PCA Test(50% inhibition of spot areas)in the female albino rats after (ip) administration in 10% aqueous acacia gum; value ranges from 141-206; format: functional; conditions: read-out: ID50 (the source's name); summary of the method: as §1
[12] = In vivo toxicity in mouse after oral administration with 10% aqueous acacia gum; format: organism-based; summary of the method: as §3
Mus musculus = assay: In vivo toxic effect was determined in mouse after intraperitoneal administration with 10% aqueous acacia gum; NA means poorly absorbed; format: toxicity, organism-based; conditions: ip; summary of the method: as §2
Rattus norvegicus [13] = assay: Inhibition of mast cell degranulation was assessed in female albino rats at a dose of 23 umol/kg iv; format: functional
Rattus norvegicus [14] = assay: Rat PCA Test(50% inhibition of spot areas)in the female albino rats after (ip) administration in 10% aqueous acacia gum; value ranges from 42-79; format: functional; conditions: read-out: ID50 (the source's name); summary of the method: as §1
Rattus norvegicus [15] = assay: Rat PCA Test(50% inhibition of spot areas)in the female albino rats after oral administration in 10% aqueous acacia gum; value ranges from 99-191; format: functional; conditions: read-out: ID50 (the source's name); summary of the method: as §4
[16] = In vivo toxic effect was determined in mouse after oral administration with 10% aqueous acacia gum; value ranges from 1.75-2.99; format: toxicity, organism-based; summary of the method: as §3
[17] = In vivo toxic effect was determined in mouse after intraperitoneal administration with 10% aqueous acacia gum; value ranges from 0.30-0.61; format: toxicity, organism-based; conditions: ip; summary of the method: as §2
Rattus norvegicus [18] = assay: Inhibition of mast cell degranulation was assessed in female albino rats at a dose of 48 umol/kg iv; format: functional
Rattus norvegicus [19] = assay: Rat PCA Test(50% inhibition of spot areas)in the female albino rats after (ip) administration in 10% aqueous acacia gum; value ranges from […]; format: functional; conditions: read-out: ID50 (the source's name); summary of the method: as §1
Rattus norvegicus [20] = assay: Rat PCA Test(50% inhibition of spot areas)in the female albino rats after oral administration in 10% aqueous acacia gum; format: functional; conditions: read-out: ID50 (the source's name); summary of the method: as §4
[21] = In vivo toxic effect was determined in mouse after intraperitoneal administration with 10% aqueous acacia gum; value ranges from 0.55-1.17; format: toxicity, organism-based; conditions: ip; summary of the method: as §2
[22] = In vivo toxic effect was determined in mouse after oral administration with 10% aqueous acacia gum; value ranges from 0.69-1.33; format: toxicity, organism-based; summary of the method: as §3
Rattus norvegicus [23] = assay: Rat PCA Test(50% inhibition of spot areas)in the female albino rats after oral administration in 10% aqueous acacia gum; value ranges from 80-130; format: functional; conditions: read-out: ID50 (the source's name); summary of the method: as §4
[24] = In vivo toxic effect was determined in mouse after intraperitoneal administration with 10% aqueous acacia gum; value ranges from 2.17-4.89; format: toxicity, organism-based; conditions: ip; summary of the method: as §2
[25] = In vivo toxic effect was determined in mouse after oral administration with 10% aqueous acacia gum; value ranges from 5.08-7.62; format: toxicity, organism-based; summary of the method: as §3
Rattus norvegicus [26] = assay: Inhibition of mast cell degranulation was assessed in female albino rats at a dose of 35 umol/kg iv; format: functional
Rattus norvegicus [27] = assay: Rat PCA Test(50% inhibition of spot areas)in the female albino rats after (ip) administration in 10% aqueous acacia gum; value ranges from 115-142; format: functional; conditions: read-out: ID50 (the source's name); summary of the method: as §1
Rattus norvegicus [28] = assay: Rat PCA Test(50% inhibition of spot areas)in the female albino rats after (ip) administration in 10% aqueous acacia gum; value ranges from 206-307; format: functional; conditions: read-out: ID50 (the source's name); summary of the method: as §1
[29] = In vivo toxic effect was determined in mouse after intraperitoneal administration with 10% aqueous acacia gum; value ranges from 3.43-5.07; format: toxicity, organism-based; conditions: ip; summary of the method: as §2
Rattus norvegicus [30] = assay: Rat PCA Test(50% inhibition of spot areas)in the female albino rats after (ip) administration in 10% aqueous acacia gum; value ranges from 66-231; format: functional; conditions: read-out: ID50 (the source's name); summary of the method: as §1
[31] = In vivo toxic effect was determined in mouse after intraperitoneal administration with 10% aqueous acacia gum; value ranges from 0.89-1.63; format: toxicity, organism-based; conditions: ip; summary of the method: as §2
[32] = In vivo toxic effect was determined in mouse after oral administration with 10% aqueous acacia gum; value ranges from 1.19-2.07; format: toxicity, organism-based; summary of the method: as §3

O=C(O)CCN1CCN(c2ccccn2)CC1
ID75 (Cavia porcellus): 5.23 µM/kg | ED50 (Rattus norvegicus [1]): > 1280 µmol/kg | LD50 [2]: 5540 µmol/kg

COc1cccc(NC(=O)CCN2CCN(c3ccccn3)CC2)c1.Cl.Cl
ID75 (Cavia porcellus): 0.56 µM/kg | ED50 (Rattus norvegicus [1]): > 118 µmol/kg | LD50 [3]: 1180 µmol/kg | LD50 [4]: 7100 µmol/kg

CCOc1ccc(NC(=O)CCN2CCN(c3ccccn3)CC2)cc1.Cl.Cl
inhibition in vivo at 26 µmol/kg (Rattus norvegicus [5]): 0% | ID75 (Cavia porcellus): 0.14 µM/kg | ED50 (Rattus norvegicus [6]): 37 µmol/kg | LD50 [7]: 690 µmol/kg | LD50 [8]: 920 µmol/kg

CSc1ccc(NC(=O)CCN2CCN(c3ccccn3)CC2)cc1
inhibition in vivo at 28 µmol/kg (Rattus norvegicus [9]): 50% | ID75 (Cavia porcellus): 0.17 µM/kg | ED50 (Rattus norvegicus [10]): 57 µmol/kg | ED50 (Rattus norvegicus [11]): 171 µmol/kg | LD50 [12]: > 8400 µmol/kg | LD50 (Mus musculus): Not Active

Cl.Cl.O=C(CCN1CCN(c2ccccn2)CC1)Nc1cccc([N+](=O)[O-])c1
inhibition in vivo at 23 µmol/kg (Rattus norvegicus [13]): 87% | ID75 (Cavia porcellus): 0.37 µM/kg | ED50 (Rattus norvegicus [14]): 58 µmol/kg | ED50 (Rattus norvegicus [15]): 137 µmol/kg | LD50 [16]: 2070 µmol/kg | LD50 [17]: 420 µmol/kg

Cl.Cl.O=C(CCN1CCN(c2ccccn2)CC1)Nc1ccc(Cl)cc1
inhibition in vivo at 48 µmol/kg (Rattus norvegicus [18]): 0% | ED50 (Rattus norvegicus [19]): 43 µmol/kg | ED50 (Rattus norvegicus [20]): > 96 µmol/kg | LD50 [21]: 620 µmol/kg | LD50 [22]: 960 µmol/kg

CC(O)c1ccc(NC(=O)CCN2CCN(c3ccccn3)CC2)cc1 (stereo not given)
inhibition in vivo at 28 µmol/kg (Rattus norvegicus [9]): 22% | ID75 (Cavia porcellus): 0.48 µM/kg | ED50 (Rattus norvegicus [23]): 103 µmol/kg | LD50 [24]: 3250 µmol/kg | LD50 [25]: 5970 µmol/kg

CCOC(=O)C(=O)Nc1ccc(NC(=O)CCN2CCN(c3ccccn3)CC2)cc1
inhibition in vivo at 35 µmol/kg (Rattus norvegicus [26]): 7% | ID75 (Cavia porcellus): 0.23 µM/kg | ED50 (Rattus norvegicus [27]): 127 µmol/kg | LD50 [12]: > 7050 µmol/kg

COC(=O)CCN1CCN(c2ccccn2)CC1.Cl
ID75 (Cavia porcellus): 3.5 µM/kg | ED50 (Rattus norvegicus [28]): 252 µmol/kg | LD50 [29]: 4020 µmol/kg

CCC(=O)Nc1ccc(NC(=O)CCN2CCN(c3ccccn3)CC2)cc1.Cl.Cl
ID75 (Cavia porcellus): 0.23 µM/kg | ED50 (Rattus norvegicus [30]): 147 µmol/kg | LD50 [31]: 1050 µmol/kg | LD50 [32]: 1530 µmol/kg
